Measured values published in ChEMBL document CHEMBL1135819, “N-[3-(1H-imidazol-4-ylmethyl)phenyl]ethanesulfonamide (ABT-866, 1),(1) a novel alpha(1)-adrenoceptor ligand with an enhanced in vitro and in vivo profile relative to phenylpropanolamine and midodrine” (J Med Chem, 2002).
pEC50, pKi: −log10 of the molar value. Calls of active or inactive are those of the source. The calls are words filed in the database; no cut-off is given here.

Key:
[1] = target: T1, Alpha-1A adrenergic receptor (Rattus norvegicus, UniProt P43140); assay: Binding affinity towards rat submaxillary gland Alpha-1 adrenergic receptor; value ranges from (0.12 - 0.15)
T1 sequence (P43140 whole entry): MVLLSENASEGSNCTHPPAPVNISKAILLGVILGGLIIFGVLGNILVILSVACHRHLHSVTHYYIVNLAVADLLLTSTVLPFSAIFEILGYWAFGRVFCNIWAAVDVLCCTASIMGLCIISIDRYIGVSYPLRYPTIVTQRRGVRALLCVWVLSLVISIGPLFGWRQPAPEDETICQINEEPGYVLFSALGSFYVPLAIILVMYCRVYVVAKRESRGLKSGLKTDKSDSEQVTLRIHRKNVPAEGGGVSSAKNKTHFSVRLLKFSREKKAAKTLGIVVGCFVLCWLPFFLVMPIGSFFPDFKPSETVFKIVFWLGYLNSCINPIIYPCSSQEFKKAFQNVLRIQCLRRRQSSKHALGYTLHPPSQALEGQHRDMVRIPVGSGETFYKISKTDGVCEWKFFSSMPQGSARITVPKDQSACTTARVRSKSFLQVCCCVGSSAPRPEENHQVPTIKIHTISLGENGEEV

[2] = target: T2, Alpha-1D adrenergic receptor (Rattus norvegicus, UniProt P23944); assay: Antagonistic activity against Alpha-1D adrenergic receptor determined using phenylephrine challenge in rat aorta isolated tissues.; assay type: functional, tissue-based; details: read-out: pA2 (converted)
T2 sequence (P23944 whole entry): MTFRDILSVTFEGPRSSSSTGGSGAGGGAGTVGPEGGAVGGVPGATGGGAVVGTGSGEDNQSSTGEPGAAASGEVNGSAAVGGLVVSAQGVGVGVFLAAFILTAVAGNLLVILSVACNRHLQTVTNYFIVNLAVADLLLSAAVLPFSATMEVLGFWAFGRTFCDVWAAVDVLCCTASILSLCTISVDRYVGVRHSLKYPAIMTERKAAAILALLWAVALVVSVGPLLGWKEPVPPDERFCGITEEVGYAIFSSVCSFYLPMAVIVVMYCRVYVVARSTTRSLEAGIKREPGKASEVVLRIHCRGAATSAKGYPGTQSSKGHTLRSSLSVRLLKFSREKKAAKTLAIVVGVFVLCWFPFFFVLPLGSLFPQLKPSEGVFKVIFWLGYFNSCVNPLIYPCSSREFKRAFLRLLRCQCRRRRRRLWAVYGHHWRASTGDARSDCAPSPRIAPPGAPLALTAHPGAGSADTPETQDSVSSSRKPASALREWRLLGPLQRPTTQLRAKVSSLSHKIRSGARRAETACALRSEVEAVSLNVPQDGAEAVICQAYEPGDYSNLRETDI

[3] = target: T3, Alpha-1B adrenergic receptor (Rattus norvegicus, UniProt P15823); assay: Antagonistic activity against Alpha-1B adrenergic receptor determined using phenylephrine challenge in rat spleen isolated tissues.; assay type: functional, tissue-based; details: read-out: pA2 (converted)
T3 sequence (P15823 whole entry): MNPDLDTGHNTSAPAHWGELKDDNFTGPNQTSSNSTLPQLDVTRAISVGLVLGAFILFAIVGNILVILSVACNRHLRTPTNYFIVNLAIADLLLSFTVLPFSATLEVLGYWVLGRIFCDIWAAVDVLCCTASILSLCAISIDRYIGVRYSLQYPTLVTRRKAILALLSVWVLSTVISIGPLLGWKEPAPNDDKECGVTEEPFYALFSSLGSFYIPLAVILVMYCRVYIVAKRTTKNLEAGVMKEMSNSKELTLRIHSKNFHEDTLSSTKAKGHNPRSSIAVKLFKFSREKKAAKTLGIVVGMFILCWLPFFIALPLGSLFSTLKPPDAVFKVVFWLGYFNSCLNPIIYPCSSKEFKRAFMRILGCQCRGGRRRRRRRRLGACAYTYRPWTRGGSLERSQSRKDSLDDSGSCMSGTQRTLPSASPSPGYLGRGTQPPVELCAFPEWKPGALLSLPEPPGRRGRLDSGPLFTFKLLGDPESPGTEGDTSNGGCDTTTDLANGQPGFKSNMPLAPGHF

Oryctolagus cuniculus = organism: Oryctolagus cuniculus; assay: In vitro percent efficacy of compound was tested in rabbit urethra; assay type: functional
Canis familiaris [4] = assay: Dose corresponding to a 5 mmHg increase in Intraurethral pressure (IUP) was determined in vivo in isoflurane anesthetized female beagles; assay type: functional, Canis lupus familiaris, Beagle
Method in brief: (§1)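 Female beagles under isoflurane anesthesia; MAP by chronically implanted telemetry transducer/transmitter, IUP by urethral catheter, recorded simultaneously. Increasing iv doses given; maximal effect of each dose taken within 1 min of dosing. Doses giving 5 mmHg IUP rise (IUP ED5) and 20 mmHg MAP rise (MAP ED20) calculated, nmol/kg, mean ± SEM, n ≥ 4.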

Canis familiaris [5] = assay: Dose corresponding to a 20 mmHg increase in mean arterial pressure (MAP) was determined in vivo in isoflurane anesthetized female beagles; assay type: functional, Canis lupus familiaris, Beagle, Artery; method in brief: as §1
[6] = target: T4, Alpha-1B adrenergic receptor (Rattus norvegicus) (UniProt P15823); assay: Effective concentration in vitro against rat spleen Alpha-1B adrenergic receptor (EC50 < 15%) at a concentration of 10 uM; NA is not active; assay type: tissue-based
T4 sequence (whole entry): T3 sequence (P15823 whole entry)

[7] = target: T5, Alpha-1B adrenergic receptor (Mesocricetus auratus, UniProt P18841); assay: Binding affinity towards hamster cloned Alpha-1B adrenergic receptor; value ranges from (2.0 -4.4); set-up: species or system Cricetulus griseus
T5 sequence (P18841 whole entry): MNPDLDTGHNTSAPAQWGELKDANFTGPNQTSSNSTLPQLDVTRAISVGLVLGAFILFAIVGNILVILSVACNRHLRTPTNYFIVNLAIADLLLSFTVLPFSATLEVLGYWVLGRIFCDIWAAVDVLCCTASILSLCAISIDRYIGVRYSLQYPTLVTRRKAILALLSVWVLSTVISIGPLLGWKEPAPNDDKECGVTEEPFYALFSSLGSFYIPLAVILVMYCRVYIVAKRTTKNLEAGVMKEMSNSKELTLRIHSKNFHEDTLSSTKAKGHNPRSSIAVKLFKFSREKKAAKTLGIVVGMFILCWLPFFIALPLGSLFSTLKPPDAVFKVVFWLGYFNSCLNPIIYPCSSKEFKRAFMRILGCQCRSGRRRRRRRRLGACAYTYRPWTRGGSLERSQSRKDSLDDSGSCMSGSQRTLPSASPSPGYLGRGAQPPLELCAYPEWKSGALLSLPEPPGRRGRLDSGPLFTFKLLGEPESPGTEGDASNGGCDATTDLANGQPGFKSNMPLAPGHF

Rattus norvegicus [8] = organism: Rattus norvegicus; assay: (§2) In vitro percent efficacy of compound was tested in rat aorta; assay type: functional
Method in brief: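 Isolated tissue contraction: agonist dose–response curves run in rat aorta (α1D) and rat spleen (α1B). Efficacy is the percent response relative to phenylephrine. EC50 is taken as the dose contracting the tissue 50%. Data reported ± SEM.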

[9] = target: T2, Alpha-1D adrenergic receptor; assay: Binding affinity towards rat cloned Alpha-1D adrenergic receptor; value ranges from (1.3 -1.6)
[10] = target: T3, Alpha-1B adrenergic receptor; assay: Effective concentration in vitro against rat spleen Alpha-1B adrenergic receptor indicates EC50 < 15% at a concentration of 10 uM; assay type: tissue-based
[11] = target: T2, Alpha-1D adrenergic receptor; assay: Effective concentration in vitro against rat aorta Alpha-1D adrenergic receptor;* indicates EC50 < 15% at a concentration of 10 uM; assay type: tissue-based
[12] = target: T5, Alpha-1B adrenergic receptor; assay: Binding affinity towards hamster cloned Alpha-1B adrenergic receptor; value ranges from (6.2 -7.7); set-up: species or system Cricetulus griseus
[13] = target: T2, Alpha-1D adrenergic receptor; assay: Binding affinity towards rat cloned Alpha-1D adrenergic receptor; value ranges from (1.5 - 1.9)
Rattus norvegicus [14] = organism: Rattus norvegicus; assay: In vitro percent efficacy of compound was tested in rat spleen; assay type: functional
[15] = target: T1, Alpha-1A adrenergic receptor; assay: Binding affinity towards rat submaxillary gland Alpha-1 adrenergic receptor; value ranges from (1.6 -2.5)
Rattus norvegicus [16] = organism: Rattus norvegicus; assay: as §2; assay type: functional; remark: listed apart in the source
[17] = target: T1, Alpha-1A adrenergic receptor; assay: Binding affinity towards rat submaxillary gland Alpha-1 adrenergic receptor; value ranges from (6.2 - 15)
[18] = target: T2, Alpha-1D adrenergic receptor; assay: Binding affinity towards rat cloned Alpha-1D adrenergic receptor; value ranges from (5.5 -13)
[19] = target: T5, Alpha-1B adrenergic receptor; assay: Binding affinity towards hamster cloned Alpha-1B adrenergic receptor mean;value ranges from( 6.4 -14); set-up: species or system Cricetulus griseus
Rattus norvegicus [20] = organism: Rattus norvegicus; assay: In vitro percent efficacy of compound was tested rat spleen; assay type: functional

SMILES	Efficacy (Oryctolagus cuniculus) [%]	ED5 (Canis familiaris [4]) [nM/kg]	ED20 (Canis familiaris [5]) [nM/kg]	pEC50 [10]	pEC50 [11]	Efficacy (Rattus norvegicus [16]) [%]	other results
CCS(=O)(=O)Nc1cccc(Cc2c[nH]cn2)c1	80	12	80	–	–	–	pKi [1]: 6.85; Kb [2]: 0.631 µM; Kb [3]: 3.98 µM; NA [6]: inactive
CS(=O)(=O)Nc1c(O)ccc2c1CCCC2C1=NCCN1 (stereo not drawn)	88	0.16	0.27	–	–	–	pKi [7]: 5.54; Efficacy (Rattus norvegicus [8]): 100%; pKi [9]: 5.82
COc1ccc(OC)c(C(O)CN)c1 (stereo not drawn) [DESGLYMIDODRINE]	133	205	250	4.07	5.72	106	pKi [12]: 5.16; pKi [13]: 5.77; Efficacy (Rattus norvegicus [14]): 68%; pKi [15]: 5.70
C[C@H](N)[C@H](O)c1ccccc1 [(1R,2S)-PHENYLPROPANOLAMINE]	68	1100	330	3.55	4.24	91	pKi [17]: 5.01; pKi [18]: 5.08; pKi [19]: 5.02; Efficacy (Rattus norvegicus [20]): 34%
